Experimental findings from ChEMBL document CHEMBL2331117 (J Med Chem, 2013) are described below.

In brackets after ≈: the same amount, converted by molar mass. Some results are limits rather than exact numbers.

The nature of data set [1]: Plasma concentration in mouse at 100 mg/kg, po after 1 hr. It is filed as ADME, organism-based. The arrangement: dose 100 mg/kg, route oral.
A short description of data set [2]: Apparent permeability across MDCK cells. The class given is ADME, cell-based, Canis lupus familiaris. To be noted: dog.
A short description of data set [3]: Inhibition of mTORC1 (unknown origin)-mediated 4EBP1 phosphorylation after 120 mins by ELISA. Set-up: species or system Homo sapiens. A general note: An ELISA detects its analyte on a solid surface through an enzyme-linked reagent.
The nature of data set [4]: Metabolic stability in mouse liver microsomes after 30 mins. It is filed as ADME, Microsome. To be noted: read-out: Stability.
Data set [5] can be described thus: Kinetic solubility of the compound. It is filed as physicochemical. To be noted: read-out: Kinetic_solubility.
In another data set the target is Cytochrome P450 2D6 (Homo sapiens, UniProt P10635). The data set can be described thus: Inhibition of CYP2D6 (unknown origin). It is filed as ADME.
Chain of Cytochrome P450 2D6 (P10635 whole entry, canonical isoform): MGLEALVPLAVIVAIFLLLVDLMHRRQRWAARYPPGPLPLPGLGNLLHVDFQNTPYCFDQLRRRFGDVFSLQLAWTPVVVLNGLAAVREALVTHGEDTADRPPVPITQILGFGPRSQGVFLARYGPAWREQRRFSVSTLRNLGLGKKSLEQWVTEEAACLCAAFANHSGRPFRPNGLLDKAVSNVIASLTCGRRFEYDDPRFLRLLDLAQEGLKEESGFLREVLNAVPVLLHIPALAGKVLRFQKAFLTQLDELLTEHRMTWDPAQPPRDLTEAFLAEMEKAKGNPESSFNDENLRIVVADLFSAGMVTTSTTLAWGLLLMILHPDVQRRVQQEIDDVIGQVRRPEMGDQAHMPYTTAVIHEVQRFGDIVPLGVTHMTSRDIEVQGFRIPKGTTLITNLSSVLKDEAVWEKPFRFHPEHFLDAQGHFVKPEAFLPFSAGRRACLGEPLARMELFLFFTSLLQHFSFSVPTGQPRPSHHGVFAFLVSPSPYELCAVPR
Data set [6] addresses Phosphatidylinositol 4,5-bisphosphate 3-kinase catalytic subunit alpha isoform (Homo sapiens, UniProt P42336). The data set can be described thus: Inhibition of PI3Kalpha (unknown origin) using PIP2 as substrate after 2 hrs by luminescence assay.
The target in a further data set is Cytochrome P450 3A4 (Homo sapiens, UniProt P08684). Briefly: Inhibition of CYP3A4 (unknown origin). It is filed as ADME.
Chain of Cytochrome P450 3A4 (P08684 whole entry): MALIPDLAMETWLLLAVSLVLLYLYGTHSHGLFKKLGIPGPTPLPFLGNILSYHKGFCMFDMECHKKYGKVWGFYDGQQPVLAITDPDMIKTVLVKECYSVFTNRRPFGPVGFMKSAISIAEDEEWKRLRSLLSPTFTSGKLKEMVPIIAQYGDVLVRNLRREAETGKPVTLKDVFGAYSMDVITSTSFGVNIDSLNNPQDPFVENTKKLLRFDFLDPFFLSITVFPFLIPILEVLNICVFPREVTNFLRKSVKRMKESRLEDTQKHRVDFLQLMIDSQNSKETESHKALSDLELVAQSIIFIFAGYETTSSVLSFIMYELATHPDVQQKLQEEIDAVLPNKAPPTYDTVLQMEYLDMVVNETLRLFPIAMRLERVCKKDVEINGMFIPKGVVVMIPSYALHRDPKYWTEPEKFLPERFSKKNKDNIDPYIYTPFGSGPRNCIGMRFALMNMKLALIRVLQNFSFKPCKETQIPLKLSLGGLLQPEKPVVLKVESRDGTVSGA
A short description of data set [7]: Plasma concentration in mouse at 100 mg/kg, po after 4 hrs. The class given is ADME, organism-based. Set-up: dose 100 mg/kg, route oral.
The target of a further data set is Cytochrome P450 2C9 (Homo sapiens, UniProt P11712). The data set can be described thus: Inhibition of CYP2C9 (unknown origin). It is filed as ADME.
Chain of Cytochrome P450 2C9 (P11712 whole entry): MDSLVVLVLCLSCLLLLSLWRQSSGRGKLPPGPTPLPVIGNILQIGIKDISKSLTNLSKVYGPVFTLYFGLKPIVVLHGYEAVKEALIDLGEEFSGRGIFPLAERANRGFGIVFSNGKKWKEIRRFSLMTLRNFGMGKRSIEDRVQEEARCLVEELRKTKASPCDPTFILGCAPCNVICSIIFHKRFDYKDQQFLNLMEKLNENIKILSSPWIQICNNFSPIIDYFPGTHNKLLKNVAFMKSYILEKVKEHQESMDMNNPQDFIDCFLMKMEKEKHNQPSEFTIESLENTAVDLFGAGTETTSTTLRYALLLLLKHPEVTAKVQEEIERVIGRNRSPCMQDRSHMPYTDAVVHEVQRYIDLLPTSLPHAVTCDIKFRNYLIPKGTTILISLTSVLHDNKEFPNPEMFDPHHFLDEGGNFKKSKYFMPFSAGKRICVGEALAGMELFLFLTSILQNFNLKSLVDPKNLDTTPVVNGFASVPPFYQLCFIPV
The nature of data set [8]: Inhibition of mTORC1-mediated phosphorylation of S6 at serine 240/244 in human PC3 cells after 3 hrs by ELISA. It is filed as cell-based. The note with it: PC-3, 3 h.
Another data set addresses T1, Cytochrome P450 2C8 (Homo sapiens, UniProt P10632).
T1 sequence (P10632 whole entry): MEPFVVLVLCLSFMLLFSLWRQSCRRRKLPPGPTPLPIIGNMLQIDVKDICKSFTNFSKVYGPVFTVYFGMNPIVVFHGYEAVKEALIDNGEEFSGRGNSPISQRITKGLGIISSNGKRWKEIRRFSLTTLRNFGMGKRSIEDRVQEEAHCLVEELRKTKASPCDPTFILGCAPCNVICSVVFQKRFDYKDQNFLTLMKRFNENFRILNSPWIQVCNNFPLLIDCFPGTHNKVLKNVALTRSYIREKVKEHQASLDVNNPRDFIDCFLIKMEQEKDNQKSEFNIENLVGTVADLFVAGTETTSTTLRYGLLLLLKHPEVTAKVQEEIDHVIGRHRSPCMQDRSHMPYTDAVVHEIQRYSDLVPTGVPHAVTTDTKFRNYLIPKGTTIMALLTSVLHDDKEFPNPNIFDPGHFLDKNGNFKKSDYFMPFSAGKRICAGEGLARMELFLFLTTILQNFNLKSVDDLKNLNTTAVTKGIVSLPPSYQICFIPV
The data set can be described thus: Inhibition of CYP2C8 (unknown origin). The class given is ADME.

A further data set is filed under the species Homo sapiens. Briefly: Selectivity ratio of IC50 for PI3Kalpha (unknown origin) to IC50 for mTOR (unknown origin).
Data set [9] is described as follows: Inhibition of mTORC2-mediated phosphorylation of AKT at serine 473 in human PC3 cells after 2 hrs and 50 mins by ELISA. The class given is cell-based. To be noted: PC-3. The method, boiled down: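 Compound in 0.3% DMSO was added for 2 h 50 min, followed by 10 min stimulation with 20 ng/mL EGF. After formaldehyde fixation, pAKT (S473) and total AKT were detected by chemiluminescent cell ELISA. IC50 came from pAKT normalized to total AKT, relative to DMSO control. Mean, n ≥ 2.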

Chain of Phosphatidylinositol 4,5-bisphosphate 3-kinase catalytic subunit alpha isoform (P42336 whole entry, canonical isoform): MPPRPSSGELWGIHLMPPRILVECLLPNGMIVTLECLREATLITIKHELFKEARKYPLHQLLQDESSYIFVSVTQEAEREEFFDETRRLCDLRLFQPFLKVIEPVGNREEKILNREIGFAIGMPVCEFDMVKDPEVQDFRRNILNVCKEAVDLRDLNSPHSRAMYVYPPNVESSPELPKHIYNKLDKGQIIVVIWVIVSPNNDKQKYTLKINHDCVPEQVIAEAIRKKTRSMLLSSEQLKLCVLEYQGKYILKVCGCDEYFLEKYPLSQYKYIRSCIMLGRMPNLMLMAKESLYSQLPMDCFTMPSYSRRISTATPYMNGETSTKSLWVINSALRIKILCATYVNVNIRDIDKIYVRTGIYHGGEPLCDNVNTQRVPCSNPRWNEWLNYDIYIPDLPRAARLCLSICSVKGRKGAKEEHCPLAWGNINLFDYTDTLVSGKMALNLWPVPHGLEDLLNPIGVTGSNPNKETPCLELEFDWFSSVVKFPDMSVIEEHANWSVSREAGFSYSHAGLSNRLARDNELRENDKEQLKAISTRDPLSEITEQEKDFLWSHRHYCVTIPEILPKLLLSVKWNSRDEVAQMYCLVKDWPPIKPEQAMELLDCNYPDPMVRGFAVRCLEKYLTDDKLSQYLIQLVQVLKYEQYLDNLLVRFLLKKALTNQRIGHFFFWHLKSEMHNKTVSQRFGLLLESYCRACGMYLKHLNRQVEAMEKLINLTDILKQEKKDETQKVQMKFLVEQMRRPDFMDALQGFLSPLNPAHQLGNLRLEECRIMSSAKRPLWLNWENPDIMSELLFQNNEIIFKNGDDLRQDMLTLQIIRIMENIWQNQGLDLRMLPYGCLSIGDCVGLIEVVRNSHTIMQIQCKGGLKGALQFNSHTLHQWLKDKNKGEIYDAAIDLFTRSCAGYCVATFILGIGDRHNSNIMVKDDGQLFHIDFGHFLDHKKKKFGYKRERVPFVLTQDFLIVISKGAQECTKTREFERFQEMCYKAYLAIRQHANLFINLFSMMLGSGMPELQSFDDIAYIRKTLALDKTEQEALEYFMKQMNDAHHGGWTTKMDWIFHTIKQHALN

With `O=C(c1ccc(C(=O)C(F)(F)F)cc1)N1CCOc2ccc(-c3ccc4nc[nH]c4c3)cc2C1`, in data set [1], the concentration at 1 h was 1500 nM. The apparent permeability (Papp) in data set [2] is 0.98 ×10⁻⁶ cm/s. Also, the IC50 in data set [3] was found to be 2.3 nM; in [6] it was 89 nM; in [8], 151 nM. In [4], the remaining at 0.5 h amounted to 49%. Moreover, the solubility kinetic in [5] is under 1 µM. Further, the INH at Cytochrome P450 2D6 stood at 4 µM; at Cytochrome P450 3A4, 2.3 µM; at Cytochrome P450 2C9, 0.8 µM; on Cytochrome P450 2C8 it was 6.2 µM. This compound displayed a concentration at 4 h in [7] of 400 nM.

Turning to `O=C(c1ccc(C(=O)C(F)(F)F)cc1)N1CCOc2ccc(-c3cnc4ccccc4c3)cc2C1`, in the data set listed under Homo sapiens, the Ratio IC50 was 4. In addition, the Papp in [2] amounted to 1.69 ×10⁻⁶ cm/s. Moreover, the IC50 is 95 nM in [3] and 398 nM in data set [6]. The solubility kinetic in [5] amounted to 40.1 µM (≈ 19.1 µg/mL).

Turning to `CS(=O)(=O)c1ccc(C(=O)N2CCOc3ccc(-c4ccc5nc[nH]c5c4)cc3C2)cc1`, the concentration at 1 h in [1] stood at 7800 nM. The IC50 stood at 4.4 nM in data set [3], 805 nM in data set [9], 670 nM in data set [6] and 342 nM in data set [8]. For the same compound, in [4], the remaining at 0.5 h came out at 82%. In addition, the INH at Cytochrome P450 2D6 was 8.1 µM; on Cytochrome P450 3A4, 3.8 µM; on Cytochrome P450 2C9 it was 3 µM; at Cytochrome P450 2C8, over 20 µM. Besides, the concentration at 4 h in [7] amounted to 1000 nM.

What is called Papp is the rate of passage across a membrane or cell layer, normalised by area and donor concentration. For orientation: IC50 means the concentration that inhibits the measured activity by half. High values mean weaker potency in that assay, low ones greater potency in that assay.
